Reference: ChEMBL document CHEMBL4673248, “Discovery and Characterization of BAY 1214784, an Orally Available Spiroindoline Derivative Acting as a Potent and Selective Antagonist of the Human Gonadotropin-Releasing Hormone Receptor as Proven in a First-In-Human Study in Postmenopausal Women” (J Med Chem, 2020)
pIC50, pKd: −log10 of the molar value.

Key:
[1] = Maximum oral bioavailability in human liver microsomes based well stirred liver model at 1 uM measured after 2 to 60 mins in presence of NADP generating system by LC-MS/MS analysis; type: ADME, Microsome; conditions: time 2-60 min, read-out: Fmax
How it was run: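 Human liver microsomes at 0.5 mg/mL in 100 mM phosphate pH 7.4, 37 °C, G6P/NADP/G6PDH cofactor mix. Compound 1 µM, sampled at 2, 8, 16, 30, 45 and 60 min into cold MeOH, LC-MS/MS. Half-life to intrinsic clearance. Fmax from well-stirred model with liver blood flow 1.32 L/h/kg.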

[2] = Toxicity in postmenopausal woman at 5 to 450 mg, po administered as single dose using SMEDDS formulation; conditions: human, in vivo
[3] = Maximum oral bioavailability in rat liver microsomes based well stirred liver model at 1 uM measured after 2 to 60 mins in presence of NADP generating system by LC-MS/MS analysis; type: ADME, Microsome; conditions: time 2-60 min, read-out: Fmax
[4] = Fraction unbound in human plasma; type: ADME, cell-free
[5] = target: Mitogen-activated protein kinase 14 (Homo sapiens, UniProt Q16539); experiment: Inhibition of MAPK14 (unknown origin)
Mitogen-activated protein kinase 14, sequence (Q16539 whole entry): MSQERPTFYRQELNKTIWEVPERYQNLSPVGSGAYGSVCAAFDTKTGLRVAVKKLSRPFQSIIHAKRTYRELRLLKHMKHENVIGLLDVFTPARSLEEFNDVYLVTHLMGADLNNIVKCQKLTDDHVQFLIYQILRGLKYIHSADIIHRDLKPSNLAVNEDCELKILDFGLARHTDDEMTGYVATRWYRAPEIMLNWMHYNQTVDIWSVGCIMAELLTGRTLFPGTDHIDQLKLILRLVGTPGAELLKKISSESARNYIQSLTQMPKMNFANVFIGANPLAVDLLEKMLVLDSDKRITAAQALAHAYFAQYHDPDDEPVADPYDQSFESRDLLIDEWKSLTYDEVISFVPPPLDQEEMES

Cytochrome P450 1A2 = target: T1, Cytochrome P450 1A2 (Homo sapiens, UniProt P05177); experiment: Inhibition of CYP1A2 in human liver microsomes using phenacetin as substrate by LC-MS/MS analysis; type: ADME
T1 sequence (P05177 whole entry): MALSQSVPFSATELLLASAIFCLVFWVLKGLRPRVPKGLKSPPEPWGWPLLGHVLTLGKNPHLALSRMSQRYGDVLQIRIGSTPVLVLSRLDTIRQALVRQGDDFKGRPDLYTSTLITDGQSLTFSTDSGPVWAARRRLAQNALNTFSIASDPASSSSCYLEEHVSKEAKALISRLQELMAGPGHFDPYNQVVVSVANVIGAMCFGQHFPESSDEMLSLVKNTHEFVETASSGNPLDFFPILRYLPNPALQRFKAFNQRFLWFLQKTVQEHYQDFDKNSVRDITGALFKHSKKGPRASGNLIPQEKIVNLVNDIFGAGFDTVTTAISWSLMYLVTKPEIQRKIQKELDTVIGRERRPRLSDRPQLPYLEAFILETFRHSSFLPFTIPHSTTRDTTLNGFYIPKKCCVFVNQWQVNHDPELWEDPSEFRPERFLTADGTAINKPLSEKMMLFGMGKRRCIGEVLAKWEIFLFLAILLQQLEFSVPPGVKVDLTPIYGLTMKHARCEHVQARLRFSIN

Cytochrome P450 3A4 = Cytochrome P450 3A4 (Homo sapiens, UniProt P08684); experiment: Irreversible inhibition of CYP3A4 in human liver microsomes using midazolam as substrate; type: ADME
Cytochrome P450 3A4, sequence (P08684 whole entry): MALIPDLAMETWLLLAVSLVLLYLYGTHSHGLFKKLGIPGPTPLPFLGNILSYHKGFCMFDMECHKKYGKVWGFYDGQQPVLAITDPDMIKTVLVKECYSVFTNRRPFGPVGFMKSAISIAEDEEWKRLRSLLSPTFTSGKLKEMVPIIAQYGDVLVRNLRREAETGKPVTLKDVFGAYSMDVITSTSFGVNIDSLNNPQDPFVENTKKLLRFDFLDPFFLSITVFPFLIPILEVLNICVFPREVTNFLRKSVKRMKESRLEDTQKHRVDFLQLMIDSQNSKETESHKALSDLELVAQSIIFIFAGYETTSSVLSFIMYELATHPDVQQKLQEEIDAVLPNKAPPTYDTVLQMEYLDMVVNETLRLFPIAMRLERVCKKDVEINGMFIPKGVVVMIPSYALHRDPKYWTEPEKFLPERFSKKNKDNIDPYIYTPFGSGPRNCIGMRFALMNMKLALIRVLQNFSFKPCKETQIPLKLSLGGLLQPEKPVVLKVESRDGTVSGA

[6] = Maximum oral bioavailability in dog hepatocytes; type: ADME, Canis lupus familiaris, Hepatocyte; conditions: read-out: Fmax
Homo sapiens = experiment: Suppression of plasma luteinizing hormone level in postmenopausal woman at 300 mg, po administered as single dose using SMEDDS formulation by ECLIA relative to control; type: functional
[7] = Maximum oral bioavailability in cynomolgus monkey liver microsomes based well stirred liver model; type: ADME, Macaca fascicularis, Microsome; conditions: read-out: Fmax
[8] = Apparent permeability across basolateral to apical side in human Caco2 cells at 2 uM measured after 2 hrs by LC-MS/MS analysis; type: ADME, cell-based; conditions: Caco-2
How it was run: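 Caco-2 monolayers grown 15 d, integrity checked by TEER. Compound 2 µM added apical or basolateral in FCS-free HEPES carbonate buffer pH 7.2, incubated 2 h at 37 °C. Both compartments sampled before and after, analysed by LC-MS/MS after MeOH precipitation. Papp computed from receiver peak area, surface area and time. Efflux ratio taken as Papp B–A/Papp A–B.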

Cytochrome P450 2D6 = Cytochrome P450 2D6 (Homo sapiens, UniProt P10635); experiment: Inhibition of CYP2D6 in human liver microsomes using dextromethorphan as substrate by LC-MS/MS analysis; type: ADME
Cytochrome P450 2D6, sequence (P10635 whole entry): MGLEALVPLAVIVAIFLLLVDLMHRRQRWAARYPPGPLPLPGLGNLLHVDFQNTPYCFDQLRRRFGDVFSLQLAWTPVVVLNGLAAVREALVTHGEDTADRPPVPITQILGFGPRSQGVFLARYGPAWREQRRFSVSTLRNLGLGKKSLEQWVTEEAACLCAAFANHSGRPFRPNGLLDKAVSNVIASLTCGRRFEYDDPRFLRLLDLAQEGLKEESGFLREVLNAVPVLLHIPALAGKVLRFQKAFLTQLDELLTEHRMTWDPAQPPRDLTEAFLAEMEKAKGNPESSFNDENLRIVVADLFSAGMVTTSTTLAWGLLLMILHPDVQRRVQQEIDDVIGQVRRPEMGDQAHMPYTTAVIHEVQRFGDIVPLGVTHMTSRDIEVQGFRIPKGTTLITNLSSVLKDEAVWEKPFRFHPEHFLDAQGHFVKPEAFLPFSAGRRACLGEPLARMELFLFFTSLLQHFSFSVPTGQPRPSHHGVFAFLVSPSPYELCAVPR

[9] = Half life in Wistar rat at 0.5 mg/kg, iv by LC-MS/MS analysis; type: ADME, organism-based; conditions: in vivo
[10] = target: T2, Gonadotropin-releasing hormone receptor (Homo sapiens, UniProt P30968); experiment: Inhibition of Tag-lite green-labeled agonist binding to terbium fluorophore-labeled human N-terminal SNAP-tag GnRh receptor expressed in HEK293 cells by TR-FRET assay; type: cell-based
T2 sequence (P30968 whole entry): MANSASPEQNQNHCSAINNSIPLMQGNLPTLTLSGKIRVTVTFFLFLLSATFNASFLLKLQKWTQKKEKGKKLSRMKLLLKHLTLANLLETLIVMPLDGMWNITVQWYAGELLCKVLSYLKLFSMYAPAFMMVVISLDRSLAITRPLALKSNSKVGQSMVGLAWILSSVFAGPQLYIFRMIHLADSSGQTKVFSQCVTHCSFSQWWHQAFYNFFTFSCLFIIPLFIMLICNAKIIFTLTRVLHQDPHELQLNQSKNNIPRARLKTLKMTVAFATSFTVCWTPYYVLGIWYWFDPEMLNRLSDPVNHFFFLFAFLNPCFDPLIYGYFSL
How it was run: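 Frozen transiently transfected HEK293 with Tb-labelled SNAP-tag hGnRH-R, 5.6 × 10^4 cells/well in Tag-lite buffer. Green-labelled agonist 4 nM. Nonspecific wells received buserelin 10 µM. Incubated 60 min at rt, TR-FRET 520/495 nm ratio read.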

Cytochrome P450 2C8 = target: T3, Cytochrome P450 2C8 (Homo sapiens, UniProt P10632); experiment: Inhibition of CYP2C8 in human liver microsomes using amodiaquine as substrate by LC-MS/MS analysis; type: ADME
T3 sequence (P10632 whole entry): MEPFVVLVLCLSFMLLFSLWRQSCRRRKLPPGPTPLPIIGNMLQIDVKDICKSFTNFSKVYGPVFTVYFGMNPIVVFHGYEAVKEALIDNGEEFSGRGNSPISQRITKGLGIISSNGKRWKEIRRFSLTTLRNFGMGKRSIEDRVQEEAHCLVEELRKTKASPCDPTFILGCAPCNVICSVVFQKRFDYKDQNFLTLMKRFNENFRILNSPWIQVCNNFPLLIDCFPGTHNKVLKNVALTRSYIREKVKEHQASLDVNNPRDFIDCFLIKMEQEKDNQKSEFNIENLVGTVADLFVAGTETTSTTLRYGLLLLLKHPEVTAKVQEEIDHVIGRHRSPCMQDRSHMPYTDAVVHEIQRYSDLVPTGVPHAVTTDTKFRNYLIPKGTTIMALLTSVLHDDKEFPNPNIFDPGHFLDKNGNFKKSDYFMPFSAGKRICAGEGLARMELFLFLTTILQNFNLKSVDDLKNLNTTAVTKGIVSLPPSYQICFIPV

[11] = Clearance in Wistar rat at 0.5 mg/kg, iv by LC-MS/MS analysis; type: ADME, organism-based; conditions: Wistar, in vivo
[12] = target: T2, Gonadotropin-releasing hormone receptor; experiment: Inhibition of Tag-lite green-labeled agonist binding to terbium fluorophore-labeled human N-terminal SNAP-tag GnRh receptor expressed in HEK293 cells assessed as equilibrium dissociation constant by TR-FRET assay; type: cell-based
[13] = Clearance in rat liver microsomes at 1 uM measured upto 60 mins in presence of NADP generating system by LC-MS/MS analysis; type: ADME, Microsome; conditions: 1 h
[14] = target: Voltage-gated inwardly rectifying potassium channel KCNH2 (Homo sapiens, UniProt Q12809); experiment: Inhibition of human ERG expressed in HEK293 cells assessed as reduction in channel inward tail current by whole cell voltage clamp assay; type: cell-based
Voltage-gated inwardly rectifying potassium channel KCNH2, sequence (Q12809 whole entry): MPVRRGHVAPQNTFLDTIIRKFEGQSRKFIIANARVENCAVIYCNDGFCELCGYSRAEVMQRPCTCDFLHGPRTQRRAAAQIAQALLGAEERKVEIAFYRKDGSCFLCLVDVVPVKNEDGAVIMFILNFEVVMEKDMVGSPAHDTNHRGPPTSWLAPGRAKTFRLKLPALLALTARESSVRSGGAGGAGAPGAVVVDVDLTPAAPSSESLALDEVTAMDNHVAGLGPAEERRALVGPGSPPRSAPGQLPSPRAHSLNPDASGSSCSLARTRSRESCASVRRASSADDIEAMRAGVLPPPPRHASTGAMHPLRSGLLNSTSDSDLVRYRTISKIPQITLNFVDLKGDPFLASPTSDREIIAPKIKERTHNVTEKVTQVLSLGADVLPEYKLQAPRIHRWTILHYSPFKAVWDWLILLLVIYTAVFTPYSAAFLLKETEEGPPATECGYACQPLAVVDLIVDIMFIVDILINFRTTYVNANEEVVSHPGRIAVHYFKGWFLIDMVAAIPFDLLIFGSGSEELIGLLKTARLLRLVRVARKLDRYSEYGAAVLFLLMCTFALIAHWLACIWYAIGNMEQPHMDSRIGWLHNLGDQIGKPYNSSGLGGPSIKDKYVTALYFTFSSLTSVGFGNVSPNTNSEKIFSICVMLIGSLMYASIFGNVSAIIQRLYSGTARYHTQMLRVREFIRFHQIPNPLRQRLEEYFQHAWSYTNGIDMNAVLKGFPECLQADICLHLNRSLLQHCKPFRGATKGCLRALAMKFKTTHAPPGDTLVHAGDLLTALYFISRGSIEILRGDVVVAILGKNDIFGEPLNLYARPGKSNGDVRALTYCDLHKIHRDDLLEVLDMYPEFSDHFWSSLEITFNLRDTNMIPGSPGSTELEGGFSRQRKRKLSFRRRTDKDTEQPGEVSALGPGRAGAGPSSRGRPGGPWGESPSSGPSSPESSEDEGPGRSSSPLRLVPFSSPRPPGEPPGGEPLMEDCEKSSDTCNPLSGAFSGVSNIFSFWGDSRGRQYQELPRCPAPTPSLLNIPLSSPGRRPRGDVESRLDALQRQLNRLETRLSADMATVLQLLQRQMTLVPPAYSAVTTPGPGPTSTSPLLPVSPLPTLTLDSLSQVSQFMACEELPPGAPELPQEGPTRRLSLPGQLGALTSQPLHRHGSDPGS

Fh at 1 µM [1]: 100%
Fh at 1 µM [3]: 91%
fraction unbound [4]: 0.014
pIC50 [5]: 4.97
pIC50 (Cytochrome P450 1A2): < 5.00
pIC50 (Cytochrome P450 3A4): < 5.00
Fh [6]: 65%
Fh [7]: 81%
Papp B→A at 2 h, 2 µM [8]: 12.9 ×10⁻⁶ cm/s
pIC50 (Cytochrome P450 2D6): < 5.00
half-life [9]: 16 h
pIC50 [10]: 7.57
pIC50 (Cytochrome P450 2C8): 6.00
clearance [11]: 9 mL/min/kg
pKd [12]: 8.26
CLH [13]: 6.33 mL/min/kg
SMILES: O=C(NCc1ncc(C(F)(F)F)cc1Cl)c1ccc2c(c1)C1(CCS(=O)(=O)CC1)[C@H](C1CC1)N2S(=O)(=O)c1ccc(F)cc1 [BAY-784]
Activity [2]: Non-Toxic
Activity (Homo sapiens): 49%
pIC50 [14]: < 5.00
